32 molecules from ChEMBL document CHEMBL2331528, “Design and synthesis of bicyclic pyrazinone and pyrimidinone amides as potent TF-FVIIa inhibitors” (Bioorg Med Chem Lett, 2013) can be followed below.

A word on the Ki: it is a dissociation constant, usually derived from enzyme kinetics or from competition with a known ligand. A low value points to higher affinity.

One data set addresses Coagulation factor X (Homo sapiens, UniProt P00742). Description: Inhibition of factor-10a (unknown origin) by chromogenic substrate assay. A digest of the protocol: (§1)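 Ki from chromogenic substrate assays at 25 °C; n = 2.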
In another data set the target is Prothrombin (Homo sapiens, UniProt P00734). Description: Inhibition of thrombin (unknown origin) by chromogenic substrate assay. The method in brief:
as §1

Data set [1] concerns the target Coagulation factor VII/tissue factor (Homo sapiens, UniProt P08709). The experiment in a line: Inhibition of tissue factor-factor 7a (unknown origin) interaction by chromogenic substrate assay. The format is protein-complex assay. The method in brief: as §1
The species named for data set [2] is Homo sapiens. Description: Selectivity ratio of Ki for thrombin (unknown origin) to Ki for tissue factor-factor 7a (unknown origin) interaction.
The subject of data set [3] is Plasma. Description: Fraction unbound in human plasma. The data set is classed as ADME, cell-free.
The species entered for data set [4] is Homo sapiens. The experiment in a line: Selectivity ratio of Ki for plasma kallikrein (unknown origin) to Ki for tissue factor-factor 7a (unknown origin) interaction.
The species entered for data set [5] is Homo sapiens. Description: Selectivity ratio of Ki for factor-10a (unknown origin) to Ki for tissue factor-factor 7a (unknown origin) interaction.
Data set [6] is filed under the species Homo sapiens. The experiment in a line: Selectivity ratio of Ki for factor-9a (unknown origin) to Ki for tissue factor-factor 7a (unknown origin) interaction.
The species named for data set [7] is Homo sapiens. Description: Selectivity ratio of Ki for trypsin (unknown origin) to Ki for tissue factor-factor 7a (unknown origin) interaction.
For data set [8], the species on record is Homo sapiens. The experiment in a line: Selectivity ratio of Ki for factor-11a (unknown origin) to Ki for tissue factor-factor 7a (unknown origin) interaction.
Data set [9] deals with Plasma. Description: Anticoagulant activity in factor 7 deficient human plasma assessed as concentration required to prothrombin time. The format is functional.

Chain of Coagulation factor X (P00742 41-179 limits assumed): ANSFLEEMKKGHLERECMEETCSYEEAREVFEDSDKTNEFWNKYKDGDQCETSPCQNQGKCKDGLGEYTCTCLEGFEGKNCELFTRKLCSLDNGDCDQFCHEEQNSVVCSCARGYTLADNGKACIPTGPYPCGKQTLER
Chain of Coagulation factor X (P00742 235-488 limits assumed): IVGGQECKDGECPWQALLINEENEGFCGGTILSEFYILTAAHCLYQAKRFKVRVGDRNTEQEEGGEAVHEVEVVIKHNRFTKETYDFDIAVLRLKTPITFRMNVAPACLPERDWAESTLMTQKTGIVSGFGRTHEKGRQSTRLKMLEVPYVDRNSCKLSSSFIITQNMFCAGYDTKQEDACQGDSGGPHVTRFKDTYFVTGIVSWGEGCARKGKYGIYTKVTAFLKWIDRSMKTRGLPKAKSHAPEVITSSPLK
Chain of Coagulation factor VII/tissue factor (P08709 61-212 limits assumed): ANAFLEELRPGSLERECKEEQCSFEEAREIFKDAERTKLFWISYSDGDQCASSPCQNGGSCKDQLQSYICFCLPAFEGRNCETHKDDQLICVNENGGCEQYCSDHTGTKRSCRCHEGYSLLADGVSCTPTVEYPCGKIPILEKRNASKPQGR
Chain of Coagulation factor VII/tissue factor (P08709 213-466 limits assumed): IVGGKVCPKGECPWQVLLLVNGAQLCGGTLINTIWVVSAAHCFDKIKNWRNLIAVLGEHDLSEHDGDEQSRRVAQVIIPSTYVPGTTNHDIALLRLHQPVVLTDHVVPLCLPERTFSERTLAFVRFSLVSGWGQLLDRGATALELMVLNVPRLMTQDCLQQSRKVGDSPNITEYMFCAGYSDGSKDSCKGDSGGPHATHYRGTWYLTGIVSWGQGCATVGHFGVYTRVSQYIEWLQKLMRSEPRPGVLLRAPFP
Chain of Coagulation factor VII/tissue factor (P13726 33-295 partner limits assumed): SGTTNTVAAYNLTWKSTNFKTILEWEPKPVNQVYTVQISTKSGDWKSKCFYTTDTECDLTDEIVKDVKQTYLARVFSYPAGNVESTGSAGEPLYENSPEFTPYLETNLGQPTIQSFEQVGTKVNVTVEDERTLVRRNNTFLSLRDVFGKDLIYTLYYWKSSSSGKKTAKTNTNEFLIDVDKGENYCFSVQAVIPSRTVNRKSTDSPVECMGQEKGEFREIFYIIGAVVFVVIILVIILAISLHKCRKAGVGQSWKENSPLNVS

As for `CC1(C)C[C@@H](C(=O)NCc2ccc(C(=N)N)cc2)n2c1c(Cl)nc(NC1CCCC1)c2=O`, the results for the Ki (on Coagulation factor X; at Prothrombin; in data set [1]) were more than 15000 nM, 160 nM and 60 nM, respectively.

On to `CCC[C@@]1(C)C[C@@H](C(=O)NCc2ccc(C(=N)N)cc2)n2c1c(Cl)nc(NC1CCC1)c2=O`, for which the Ki was 2200 nM on Coagulation factor X, 110 nM on Prothrombin and 21 nM in data set [1].

Consider `CCCC1(CCC)C[C@@H](C(=O)NCc2ccc(C(=N)N)cc2)n2c1c(Cl)nc(NC1CCC1)c2=O`, for which the inhibitory constant (Ki) at Coagulation factor X came to 550 nM; on Prothrombin, 170 nM; in [1], 28 nM.

For `Cc1ccc(CNc2nc(Cl)c3n(c2=O)[C@H](C(=O)NCc2ccc(C(=N)N)cc2)CC3(C)C)o1`, the Ki in data set [1] is 190 nM.

As for `CCC[C@]1(C)C[C@@H](C(=O)NCc2ccc(C(=N)N)cc2)n2c1c(Cl)nc(NC1CCC1)c2=O`, the inhibition constant Ki on Coagulation factor X was found to be 1000 nM; on Prothrombin, 36 nM; in [1], 23 nM.

As to `CC(C)(C)Nc1nc(Cl)c2n(c1=O)[C@H](C(=O)NCc1ccc(C(=N)N)cc1)CC2(C)C`, the Ki at Coagulation factor X worked out at 2800 nM; on Prothrombin, 220 nM; in data set [1], 68 nM.

`CC(Nc1nc(Cl)c2n(c1=O)[C@H](C(=O)NCc1ccc(C(=N)N)cc1)CC2(C)C)C(C)(C)C` (stereo partly specified) registered a Ki in data set [1] of 84 nM.

As for `CCC1(CC)C[C@@H](C(=O)NCc2ccc(C(=N)N)cc2)n2c1c(Cl)nc(NC1CCC1)c2=O`, the Ki was determined as 3300 nM at Coagulation factor X, 210 nM on Prothrombin and 7.3 nM in data set [1]. For the same molecule, the Ratio Ki is 30 in the data set listed under Homo sapiens [2]; less than 3 in the data set filed under Homo sapiens [4]; more than 160 in the data set listed under Homo sapiens [5]; more than 160 in the data set filed under Homo sapiens [6]; less than 3 in the data set listed under Homo sapiens [7]; more than 160 in the data set listed under Homo sapiens [8]. The “Cp(f)” value in the data set with Plasma [3] turned out to be 6.8%. Also, the Activity in the data set on Plasma [9] is 5.6 µM.

For `CCCNc1cnc2n(c1=O)[C@H](C(=O)NCc1ccc(C(=N)N)cc1)C[C@@]2(C)CC`, the Ki at Coagulation factor X is more than 15000 nM; at Prothrombin it was 2100 nM; in data set [1], 150 nM.

`N=C(N)c1ccc(CNC(=O)[C@@H]2CC3(CCCC3)c3c(Cl)nc(NC4CCC4)c(=O)n32)cc1`: the inhibitory constant (Ki) on Coagulation factor X is more than 15000 nM; on Prothrombin, 78 nM; in data set [1] it was 99 nM.

In data set [1], `CCC1(CC)C[C@@H](C(=O)NCc2ccc(CN)cc2)n2c1c(Cl)nc(NC1CCC1)c2=O` showed a Ki of 300 nM. This counts as sub-micromolar.

Take `CNc1nc(Cl)c2n(c1=O)[C@H](C(=O)NCc1ccc(C(=N)N)cc1)CC2(C)C`: the Ki at Coagulation factor X is more than 15000 nM; at Prothrombin, 230 nM; in data set [1], 24 nM.

As for `CCC1(CC)C[C@@H](C(=O)NCc2ccc3c(N)nccc3c2)n2c1c(Cl)nc(NC1CCC1)c2=O`, in data set [1], the Ki is 360 nM.

For the molecule `CCCNc1cnc2n(c1=O)[C@H](C(=O)NCc1ccc(C(=N)N)cc1)CC2(CC)CC`, the results for the Ki (at Coagulation factor X; on Prothrombin; in data set [1]) were 12000 nM, 5200 nM and 75 nM, respectively.

With `CC1(C)C[C@@H](C(=O)NCc2ccc(C(=N)N)cc2)n2c1c(Cl)nc(NC1CCC1)c2=O`, the Ki was more than 15000 nM on Coagulation factor X, 200 nM on Prothrombin and 23 nM in data set [1].

On to `CC(C)CNc1nc(Cl)c2n(c1=O)[C@H](C(=O)NCc1ccc(C(=N)N)cc1)CC2(C)C`, for which the values for the Ki (on Coagulation factor X; on Prothrombin; in data set [1]) were more than 15000 nM, 220 nM and 43 nM, respectively.

In the case of `CC(C)(C)OC(=O)CNc1nc(Cl)c2n(c1=O)[C@H](C(=O)NCc1ccc(C(=N)N)cc1)CC2(C)C`, the inhibition constant Ki at Prothrombin was 32 nM; in data set [1], 132 nM.

Turning to `CC1(C)C[C@@H](C(=O)NCc2ccc(C(=N)N)cc2)n2c1c(Cl)nc(NCC1CCCCC1)c2=O`, the results for the inhibitory constant (Ki) (on Coagulation factor X; at Prothrombin; in data set [1]) were more than 15000 nM, 220 nM and 76 nM, respectively.

With `COCC(C)Nc1nc(Cl)c2n(c1=O)[C@H](C(=O)NCc1ccc(C(=N)N)cc1)CC2(C)C` (stereo partly specified), the affinity in data set [1] corresponds to a Ki of 130 nM. That is a sub-micromolar value.

On to `CCNc1nc(Cl)c2n(c1=O)[C@H](C(=O)NCc1ccc(C(=N)N)cc1)CC2(C)C`, for which the inhibition constant Ki at Coagulation factor X was more than 15000 nM; on Prothrombin it was 260 nM; in data set [1] it was 19 nM.

Regarding `CC1(C)C[C@@H](C(=O)NCc2ccc(C(=N)N)cc2)n2c1c(Cl)nc(NC1(CO)CCCC1)c2=O`, the Ki at Coagulation factor X is more than 15000 nM; on Prothrombin it was 380 nM; in data set [1], 70 nM.

With `CCCNc1cnc2n(c1=O)[C@H](C(=O)NCc1ccc(C(=N)N)cc1)CC2`, the Ki on Coagulation factor X is more than 15000 nM; on Prothrombin, 150 nM; in data set [1], 186 nM.

Turning to `CNC(=O)[C@]1(C)C[C@@H](C(=O)NCc2ccc(C(=N)N)cc2)n2c1c(Cl)nc(NC1CCC1)c2=O`, the inhibition constant (Ki) on Coagulation factor X was 1100 nM; on Prothrombin, more than 15000 nM; in data set [1] it was 2100 nM.

As to `C[C@@]1(CO)C[C@@H](C(=O)NCc2ccc(C(=N)N)cc2)n2c1c(Cl)nc(NC1CCC1)c2=O`, the results for the inhibition constant Ki (on Coagulation factor X; at Prothrombin; in data set [1]) were more than 15000 nM, more than 15000 nM and 72 nM, respectively.

As for `C[C@@]1(C(=O)NCc2ccccc2)C[C@@H](C(=O)NCc2ccc(C(=N)N)cc2)n2c1c(Cl)nc(NC1CCC1)c2=O`, the inhibition constant (Ki) at Coagulation factor X was 3700 nM; on Prothrombin it was more than 15000 nM; in data set [1], 560 nM.

For `C=CC[C@]1(C)C[C@@H](C(=O)NCc2ccc(C(=N)N)cc2)n2c1c(Cl)nc(NC1CCC1)c2=O`, the results for the Ki (at Coagulation factor X; at Prothrombin; in data set [1]) were 650 nM, 220 nM and 5.8 nM, respectively.

In the case of `CCCNc1cnc2n(c1=O)[C@H](C(=O)NCc1ccc(C(=N)N)cc1)CC2(CCC)CCC`, the inhibition constant (Ki) at Coagulation factor X is 3600 nM; on Prothrombin, 1200 nM; in data set [1], 620 nM.

On to `CCC1(CC)C[C@@H](C(=O)NCc2ccc3c(N)noc3c2)n2c1c(Cl)nc(NC1CCC1)c2=O`, for which, in [1], the Ki was found to be 1900 nM.

On to `CC(C)Nc1nc(Cl)c2n(c1=O)[C@H](C(=O)NCc1ccc(C(=N)N)cc1)CC2(C)C`, for which the values for the inhibitory constant (Ki) (on Coagulation factor X; on Prothrombin; in data set [1]) were more than 15000 nM, 130 nM and 17 nM, respectively.

In the case of `CCCNc1cnc2n(c1=O)[C@H](C(=O)NCc1ccc(C(=N)N)cc1)CC2(C)C`, the Ki was more than 15000 nM at Coagulation factor X, 1800 nM on Prothrombin and 290 nM in data set [1].

Turning to `N=C(N)c1ccc(CNC(=O)[C@@H]2CCc3c(Cl)nc(NC4CCC4)c(=O)n32)cc1`, the Ki is more than 15000 nM on Coagulation factor X, 35 nM at Prothrombin and 30 nM in [1].

On to `CC1(C)C[C@@H](C(=O)NCc2ccc(C(=N)N)cc2)n2c1c(Cl)nc(NC1CC1)c2=O`, for which the inhibition constant Ki at Coagulation factor X is more than 15000 nM; on Prothrombin it was 360 nM; in [1], 37 nM.
